Rows were chosen to be rich in hits. Some 2.4% of all compounds tested hit in one or more screens of this group.
NPY-Y2 PAM-ag = NPY-Y2 potentiators or agonists, primary screen, cell-based. activation, % at 3.6 µM. hit rate 0.45% among 220,000. cells expressing NPY-Y2, potentiator/agonist read-out. Neuropeptide Y receptor type 2 (Homo sapiens), P49146; in the data active = activation above about 27%;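 note: cells stimulated with NPY near EC25 plus isoproterenol at EC100; 0% = vehicle plus submaximal agonist and 100% = vehicle plus saturating agonist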
NPY-Y1 PAM-ag = NPY-Y1 receptor potentiators or agonists, primary screen, cell-based. activation, % at 3.6 µM. Neuropeptide Y receptor type 1 (Homo sapiens), P25929. NPY-Y1 expressing cells, potentiator/agonist activation. hit rate 0.37% among 220,000; in the data active = activation above about 33%, passing the limit was not always enough;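 note: cells stimulated with NPY at EC10 then isoproterenol at EC100; 0% = low agonist plus stimulus and 100% = saturating agonist plus stimulus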
NPY-Y2 antag = NPY-Y2 receptor antagonists, primary screen, cell-based; NPY-Y2 expressing cells, antagonist mode; inhibition, % at 2.7 µM; hit rate 0.99% among 140,000; in the data active = inhibition above about 17%;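 note: 0% = vehicle with agonist challenge and 100% = reference antagonist with challenge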
S1P4 agonist = S1P4 receptor agonists, primary screen, cell-based; S1P4-expressing cell line, agonist reporter assay; activation, % at 4.98 µM; hit rate 0.35% among 220,000; Sphingosine 1-phosphate receptor 4 (Homo sapiens), O95977; AID 1509, 2009; in the data active = activation above about 11%;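 note: 0% = DMSO vehicle and 100% = reference agonist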
Target sequence (O95977 whole entry, looked up): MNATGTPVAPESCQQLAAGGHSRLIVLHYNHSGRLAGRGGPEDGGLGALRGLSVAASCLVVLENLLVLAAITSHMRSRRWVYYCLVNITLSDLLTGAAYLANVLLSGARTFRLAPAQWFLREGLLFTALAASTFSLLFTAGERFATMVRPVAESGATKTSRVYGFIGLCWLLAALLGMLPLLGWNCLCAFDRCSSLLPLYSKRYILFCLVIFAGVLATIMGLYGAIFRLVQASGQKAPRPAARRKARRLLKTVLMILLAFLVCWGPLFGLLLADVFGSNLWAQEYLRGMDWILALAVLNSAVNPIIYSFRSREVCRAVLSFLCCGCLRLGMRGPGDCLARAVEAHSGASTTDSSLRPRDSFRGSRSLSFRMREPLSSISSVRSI
NPY-Y1 antag = NPY-Y1 receptor antagonists, primary screen, cell-based | AID 1040, 2008 | HEK293-CNG Y1 cells, membrane potential fluorescence; NPY at EC95, then isoproterenol | hit rate 1% among 200,000 | inhibition, % at 3.6 µM;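 active = inhibition above the campaign mean inhibition of all tested compounds plus 3 SD, cut at about 20% in these data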;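 note: 0% = DMSO wells given NPY plus isoproterenol and 100% = isoproterenol alone without NPY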
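Assay system: HEK293 Y1/CNG channel cell line; Doses: single compound dose of 3.6 µM, 0.4% DMSO; Timing: dye 3 h, compound 60 min room temperature, stimulation 45 min; Technique: Membrane-potential fluorescent dye readout; Measure: % inhibition of NPY effect.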
S1P4 antag = S1P4 receptor antagonists, primary screen, cell-based; Sphingosine 1-phosphate receptor 4 (Homo sapiens), O95977; S1P4-expressing cells, antagonist mode, reporter read-out; inhibition, % at 4.98 µM; hit rate 0.26% among 220,000; AID 1510, 2009; in the data active = inhibition above about 29%;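 note: 0% = wells stimulated with agonist and 100% = vehicle wells without agonist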
Numbers without * were called inactive; x = not tested or not shown.

SMILES	NPY-Y2 PAM-ag	NPY-Y1 PAM-ag	NPY-Y2 antag	S1P4 agonist	NPY-Y1 antag	S1P4 antag
O=C(c1ccccc1F)N1CCCC(C(=O)N2CCc3ccccc3C2)C1 (configuration not stated)	-19	-12	x	0	x	-4
Fc1ccc(CSc2nc3ncc(Br)cc3[nH]2)cc1	-1	13	-1	2	4	2
Cc1ccc(C(C(=O)NC2CCCC2)N(Cc2cccnc2)C(=O)c2snc(C(N)=O)c2N)o1 (configuration not stated)	-3	4	4	1	0	-17
COc1ccc2sc(N(CCN(C)C)C(=O)/C=C/c3cccs3)nc2c1	41*	42*	x	-1	8	-11
COc1ccc(S(=O)(=O)Nc2ccc(Cl)cn2)c(C)c1C	37*	59*	-13	-2	-9	-25
COc1ccc(C2=NN(C(=O)CCCC(=O)O)C(c3cn(-c4ccccc4)nc3-c3ccccc3)C2)cc1 (configuration not stated)	-14	8	x	-3	x	11
COc1cc(S(=O)(=O)N(Cc2ccco2)C2CCCC2)ccc1-n1cnnn1	-14	-7	2	3	2	-12
CCNc1nc(N2CCCC2)nc(N2CCCC2)n1	-15	19	x	-3	15	4
C=C1CC(C)OC(c2ccccc2OCC(O)CN2CCCCC2)C1 (configuration not stated)	70*	75*	3	0	-10	2
Cc1c(C#N)c(N)nc2c3c(sc12)NC(=O)CC3c1ccc(Cl)cc1 (configuration not stated)	0	-39	42*	3	34*	0
CSc1nc(=O)n2cc(C)ccc2n1	-1	1	x	-1	-2	-12
COc1ccc(OCCCNCCc2ccccc2)cc1	-11	0	x	-1	21*	-12
CCc1ccc(-c2nc(CN3CCC(C(=O)N4CCN(c5ccccn5)CC4)CC3)c(C)o2)cc1	-9	-25	17	-2	13	10
O=C1OC(c2ccccc2)/C(=C(/O)c2ccccc2)C1=O (configuration not stated)	62*	103*	5	-3	0	2
CC(=O)c1ccc(NC(=O)Nc2ccc(NS(=O)(=O)c3ccc(C)cc3)cc2)cc1	40*	45*	-9	2	-12	3
CC(C)(Oc1ccc(Cl)cc1)C(=O)N(Cc1ccccc1)c1ccccn1	-5	-18	9	0	16	-12
Cc1ccc(C(C)C)c(OCC(O)CN2CC(C)OC(C)C2)c1 (configuration not stated)	92*	93*	4	3	-10	-27
O=C(COc1ccc2ccccc2c1)NNC(=O)Cc1cccc2ccccc12	-28	-16	7	0	14	2
CCOC(=O)N1CCC(n2c(SCC(=O)NCCC3=CCCCC3)nc3ccccc3c2=O)CC1	-39	-33	19*	1	36*	6
CCOC(=O)N1CCN(CC(O)COc2ccccc2C(C)(C)C)CC1 (configuration not stated)	72*	71*	2	0	-12	-2
COC(=O)COc1ccc(NS(=O)(=O)c2cccc([N+](=O)[O-])c2)cc1	48*	35*	x	0	-2	-4
COc1cc2c(cc1OC)-c1cc(N3CCCCCC3)nc(=O)n1CC2	-3	-23	32*	-2	24*	-9
CC1CCCCC1NC1=NCCCS1 (configuration not stated)	5	-11	x	1	2	-4
CNC(=O)c1csc(-c2ccncc2)n1	-25	-8	1	-2	15	-1
CC(CCc1ccccc1)NC(=O)COC(=O)c1ccc(S(C)(=O)=O)c([N+](=O)[O-])c1 (configuration not stated)	52*	66*	x	0	-6	16
SMILES	NPY-Y2 PAM-ag	NPY-Y1 PAM-ag	NPY-Y2 antag	S1P4 agonist	NPY-Y1 antag	S1P4 antag
O=C(OCc1nnc(-c2ccccc2)o1)c1ccc(Cl)cc1	-16	8	x	1	10	-4
O=C(/C=C/c1ccco1)Nc1ccccc1C(=O)Nc1cccc(C(=O)O)c1	43*	48*	x	1	x	-5
O=C(COc1ccccc1)Nc1ccc(OC(F)(F)C(F)F)c(NC(=O)COc2ccccc2)c1	-1	-56	34*	-3	25*	7
COc1ccccc1C(=O)OCC(=O)Nc1ccc(Cl)cn1	-20	-18	x	1	19	-4
COc1ccc(C2c3c(-c4cc(Cl)c(C)cc4O)n[nH]c3C(=O)N2Cc2cccnc2)cc1OC (configuration not stated)	-19	-9	55*	1	45*	-2
Cc1ccc(Nc2nc(N)[nH]c(=O)c2N=O)cc1	-27	6	x	0	x	3
O=c1[nH]nc(Cc2ccc(Cl)cc2Cl)c2ccccc12	12	5	9	2	8	0
CCOC(=O)c1c(N)n(-c2ccc(N)cc2)c2nc3ccccc3nc12	13	21	-1	0	2	10
N/C(=N\OC(=O)CCCCCN1C(=O)c2ccccc2C1=O)c1ccccc1	-36	-34	7	-1	13	-8
CCCCCn1c(=NC(C)=O)c(C#N)cc2c(=O)n3ccccc3nc21	-4	-8	0	1	-5	-11
Cc1ccc(-n2nnnc2SCC(=O)Nc2ccccc2N2CCCCC2)cc1C	-5	10	28*	-2	48*	-8
NS(=O)(=O)c1ccc(NNC(=O)c2sccc2Cl)cc1	-8	0	x	-3	x	1
Cc1cc(Nc2ncc(Cl)cc2Cl)n(-c2ccccc2C)n1	-1	-12	20*	0	29*	7
CCOC(=O)c1c(NC(=O)CSc2ncccn2)sc2c1CCN(Cc1ccccc1)C2	-32	-79	17*	1	33*	3
CCOC(=O)c1c(NC(=O)C(C)Sc2cccc[n+]2[O-])sc2c1CCN(Cc1ccccc1)C2 (configuration not stated)	-9	8	2	2	0	-24
COc1ccc(-c2c3c(=O)n(C)c(=O)n(C)c3cn2-c2cc(OC)ccc2OC)cc1	-25	-22	13	0	21*	-1
Cc1cc(Cl)ccc1NC(=O)CSc1nnc(Cc2cccs2)n1Cc1ccco1	-16	-17	21*	1	23*	7
CN=C(C)/C(C(=O)OC)=C(/O)c1c(F)cccc1F	11	4	x	1	x	7
Clc1ccc(COn2c(-c3ccccc3)nc3ccccc32)cc1	-77	-111	37*	0	54*	9
CCC(=O)Nc1ccc(-c2cc3ccccc3oc2=O)cc1	-18	23	x	0	-1	13

Screens: PubChem, The Scripps Research Institute Molecular Screening Center
